Data reported in ChEMBL document CHEMBL3763021 (Eur J Med Chem, 2016).
pIC50: −log10 of the molar value.

How the values were obtained:
[1] = Inhibition of Sonic-induced hedgehog signalling in mouse NIH3T3 cells after 48 hrs by Gli-luciferase reporter assay; format: cell-based; settings: NIH3T3, 48 h
Method in brief: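 NIH3T3 cells stably carrying a Gli-luciferase reporter were kept in DMEM with 10% FBS and 1 µg/mL puromycin, then seeded at 2×10^4 cells/well overnight at 37 °C. Compounds at 0.05–300 nM (8 concentrations) were added in medium with 0.5% FBS and 0.7 µg/mL Sonic Hh agonist, n=4 wells, for 48 h. Readout was the Firefly/Renilla luciferase ratio in lysates.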

[2] = Cmax in Sprague-Dawley rat at 1 mg/kg, iv by LC/MS/MS analysis; format: ADME, organism-based; parameters: dose 1 mg/kg, route intravenous; settings: in vivo
Method in brief: (§1)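 Male SD rats, 180–240 g, 3 per compound; single dose of 1 mg/kg iv or 5 mg/kg po, dosing volume 5 mL/kg. Blood was sampled from 2 min to 24 h and centrifuged at 4 °C. Plasma underwent protein precipitation, then LC/MS/MS in SRM mode with an internal standard. Parameters were derived by noncompartmental analysis.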

[3] = AUC (0 to t) in Sprague-Dawley rat at 1 mg/kg, iv by LC/MS/MS analysis; format: ADME, organism-based; settings: in vivo
Method in brief: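 Male SD rats, 3 per compound, 180–240 g, single iv dose at 1 mg/kg, dosing volume 5 mL/kg. Blood sampled at 2, 5, 15, 30 min and 1, 2, 4, 6, 8, 10, 24 h, then centrifuged at 4 °C. Plasma protein-precipitated and analysed by LC/MS/MS in SRM mode with internal standard. AUC(0-t) obtained by noncompartmental analysis.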

[4] = Apparent volume of distribution in Sprague-Dawley rat at 1 mg/kg, iv by LC/MS/MS analysis; settings: in vivo
[5] = Clearance in Sprague-Dawley rat at 1 mg/kg, iv by LC/MS/MS analysis; format: ADME, organism-based; settings: in vivo; method in brief: as §1
[6] = Mean resident time (0 to t) in Sprague-Dawley rat at 1 mg/kg, iv by LC/MS/MS analysis; format: ADME, organism-based; settings: in vivo; method in brief: as §1
[7] = Half life in Sprague-Dawley rat at 1 mg/kg, iv by LC/MS/MS analysis; format: ADME, organism-based; settings: in vivo; method in brief: as §1
[8] = Cmax in Sprague-Dawley rat at 5 mg/kg, po by LC/MS/MS analysis; format: ADME, organism-based; parameters: dose 5 mg/kg, route oral; settings: in vivo; method in brief: as §1
[9] = AUC (0 to t) in Sprague-Dawley rat at 5 mg/kg, po by LC/MS/MS analysis; format: ADME, organism-based; settings: in vivo; method in brief: as §1
Rattus norvegicus = experiment: Apparent volume of distribution in Sprague-Dawley rat at 5 mg/kg, po by LC/MS/MS analysis; settings: in vivo
[10] = Clearance in Sprague-Dawley rat at 5 mg/kg, po by LC/MS/MS analysis; format: ADME, organism-based; settings: in vivo; method in brief: as §1
[11] = Mean resident time (0 to t) in Sprague-Dawley rat at 5 mg/kg, po by LC/MS/MS analysis; format: ADME, organism-based; settings: in vivo; method in brief: as §1
[12] = Half life in Sprague-Dawley rat at 5 mg/kg, po by LC/MS/MS analysis; format: ADME, organism-based; settings: in vivo; method in brief: as §1

| SMILES | pIC50 [1] | Cmax [2] | AUC(0-t) [3] | Vd [4] | clearance [5] | MRT last [6] | half-life [7] | also measured |
| --- | --- | --- | --- | --- | --- | --- | --- | --- |
| Cc1ccc(CN(C)C)cc1NC(=O)c1ccc(Nc2nccc(-c3ccc(OC(F)(F)F)cc3)n2)cc1 | 8.52 | – | – | – | – | – | – | – |
| Cc1ccc(CN2CCN(C)CC2)cc1NC(=O)c1ccc(Nc2ncc(F)c(-c3ccc(OC(F)(F)F)cc3)n2)cc1 | 8.55 | – | – | – | – | – | – | – |
| Cc1ccc(CN2CCOCC2)cc1NC(=O)c1ccc(Nc2ncc(F)c(-c3ccc(OC(F)(F)F)cc3)n2)nc1 | 9.11 | 770 ng/mL | 625 ng·h/mL | 4.62 L/kg | 26.4 mL/min/kg | 1.98 h | 2.02 h | – |
| O=C(Nc1cccc(CN2CCOCC2)c1)c1ccc(Nc2nccc(-c3ccc(OC(F)(F)F)cc3)n2)cc1 | 9.25 | 915 ng/mL | 769 ng·h/mL | 6.33 L/kg | 21.5 mL/min/kg | 1.53 h | 3.59 h | – |
| CCN(CC)Cc1ccc(C)c(NC(=O)c2ccc(Nc3ncc(F)c(-c4ccc(OC(F)(F)F)cc4)n3)cc2)c1 | 8.59 | – | – | – | – | – | – | – |
| Cc1ccc(CN2CCOCC2)cc1NC(=O)c1ccc(Nc2ncc(F)c(-c3ccc(OC(F)(F)F)cc3)n2)cn1 | 8.94 | 3140 ng/mL | 1890 ng·h/mL | 6.28 L/kg | 8.37 mL/min/kg | 4.23 h | 8.85 h | Cmax [8]: 86.6 ng/mL; AUC(0-t) [9]: 923 ng·h/mL; Vd(app) (Rattus norvegicus): 50.45546 L/kg; CL/F [10]: 80.8 mL/min/kg; MRT last [11]: 7.74 h; half-life [12]: 7.24 h |
| Cc1ccc(CN2CCCCC2)cc1NC(=O)c1ccc(Nc2ncc(F)c(-c3ccc(OC(F)(F)F)cc3)n2)cc1 | 8.51 | – | – | – | – | – | – | – |
| Cc1ccc(CN2CCOCC2)cc1NC(=O)c1ccc(Nc2ncc(C3CC3)c(-c3ccc(OC(F)(F)F)cc3)n2)cc1 | 7.92 | – | – | – | – | – | – | – |
| Cc1ccc(CN2CCN(C)CC2)cc1NC(=O)c1ccc(Nc2nccc(-c3ccc(OC(F)(F)F)cc3)n2)cc1 | 9.01 | – | – | – | – | – | – | – |
